Out of some 2,000 compounds screened, about 10 (0.5%) were called active.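 The calls were made as follows: active = inhibition above 30%; inactive = the rest.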 The entries come from a sample that favours actives as a whole.

This experiment deals with Protein-arginine deiminase type-4 (Homo sapiens) (UniProt Q9UM07). The experiment can be described thus: human PAD4 inhibitors, primary screen, biochemical, fluorescence polarization (AID 463073).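 Also: 0% = PAD4 with DMSO and 100% = wells lacking PAD4.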 The conditions noted are these: recombinant PAD4, RFA probe fluorescence polarization; at 5 µM; stronger effect = higher value. The method in brief: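 system = recombinant PAD4 | amount = PAD4 at 2 µM in dispensed buffer, before additions | incubation = 30 min 25 °C preincubation, 5 h 37 °C labeling | measured by = FP, ex 525 nm, em 598 nm | replication = single well per compound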
Chain of Protein-arginine deiminase type-4 (Homo sapiens) (Q9UM07 whole entry, looked up): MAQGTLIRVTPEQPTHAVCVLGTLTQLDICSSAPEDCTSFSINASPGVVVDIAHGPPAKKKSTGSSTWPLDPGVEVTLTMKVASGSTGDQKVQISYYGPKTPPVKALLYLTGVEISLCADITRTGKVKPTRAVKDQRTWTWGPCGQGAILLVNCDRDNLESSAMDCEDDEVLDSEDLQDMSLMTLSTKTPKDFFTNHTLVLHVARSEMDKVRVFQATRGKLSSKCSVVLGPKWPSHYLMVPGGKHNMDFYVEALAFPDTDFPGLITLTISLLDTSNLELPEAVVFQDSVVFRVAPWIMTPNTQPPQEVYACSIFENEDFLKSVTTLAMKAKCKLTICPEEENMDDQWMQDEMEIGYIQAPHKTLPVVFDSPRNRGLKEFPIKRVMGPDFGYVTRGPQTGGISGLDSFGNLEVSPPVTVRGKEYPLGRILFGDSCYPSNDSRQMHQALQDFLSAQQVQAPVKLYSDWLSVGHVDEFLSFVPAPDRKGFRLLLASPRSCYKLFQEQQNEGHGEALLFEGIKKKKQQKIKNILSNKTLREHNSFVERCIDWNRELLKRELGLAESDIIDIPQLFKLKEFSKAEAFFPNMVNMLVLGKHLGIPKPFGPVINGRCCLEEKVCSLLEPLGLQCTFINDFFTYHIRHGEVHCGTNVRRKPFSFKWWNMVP
(Polarisation of emitted light reports the rotation of a fluorescent probe.)
For the compound `C=CCNc1nc2c(c(=O)n(C)c(=O)n2C)n1CC(=C)C`, the inhibition was 2.6% (inactive).
Regarding `O=C(CN1C(=O)c2ccccc2S1(=O)=O)Nc1ccccc1`, the inhibition is -2.01% (inactive).
To `Cc1ccc(SCC(=O)Nc2nccs2)cc1` belongs -3.72% (inactive); to `CC(=O)N1CC23C=CC(CC2CC12CCCCCC2)O3` (configuration not stated), 0.84% (inactive).
The same measure for `O=C1Cc2ccccc2C(c2ccccc2)N1` (configuration not stated): 0.84% (inactive); for `CCNC(=O)c1sc2cc(C)ccc2c1Cl`: 0.99% (inactive).
The same measure for `CCSC(=O)CCCCCCCCCCCO`: 3.34% (inactive); for `CC(C)OC(=O)C1C2C=CC3(CN(CC4CCCO4)C(=O)C13)O2` (configuration not stated): 3.74% (inactive).
`COc1ccc(OC)c(C(=O)c2coc3ccc(O)cc23)c1`: the inhibition is -2.55% (inactive).
The same measure for `CCN1C(=O)C(CC(=O)Nc2ccc(OC)cc2)N(CCc2ccc(F)cc2)C1=S` (configuration not stated): 3.71% (inactive).
To `Cc1c(O)c(=O)ccn1C` belongs 4.09% (inactive); to `CCOc1ccc(N2C(=O)CC(NCCNc3ccc([N+](=O)[O-])cn3)C2=O)cc1` (configuration not stated), 9.78% (inactive).
The same measure for `CCOC(=O)C1C(=O)OC(C)(C)C1C(C)C(=O)c1ccc(C)cc1` (configuration not stated): -0.2% (inactive).
On to `COc1cc2c(cc1OC)C(c1ccccc1)=NCC2`, for which the inhibition was 3.38% (inactive).
Regarding `CCOC(=O)n1c(=O)oc2ccccc21`, the inhibition was -6.44% (inactive).
As to `COc1ccc(NC(=S)N2CCN(CCN3C(=O)c4cccc5cccc(c45)C3=O)CC2)cc1`, the inhibition was 2.54% (inactive).
To `COC(=O)C1=C(C)N(C)C(=S)NC1c1ccc(Cl)cc1` (configuration not stated) belongs 0.42% (inactive); to `Cc1cccc(C)c1NS(=O)(=O)c1ccc(NC(=O)c2ccc(Cl)c([N+](=O)[O-])c2)cc1`, 5.98% (inactive); to `COc1ccc(C2NCCC3(O)CCCCC23)c(OC)c1OC` (configuration not stated), -0.4% (inactive).
As for `Nc1nnc(CSCc2ccc(Cl)cc2Cl)s1`, the inhibition was 3.81% (inactive).
To `O=C(NC(=S)Nc1nc(-c2ccccc2)cs1)c1ccco1` belongs 4.01% (inactive); to `COc1ccc(C(=O)[C@H]2[C@H]3C(=O)N(c4ccccc4)C(=O)[C@H]3C3C=CC=NN32)cc1` (some centres not stated), 2.34% (inactive).
With `CC(NC(=O)c1ccc(OC2CCN(Cc3ccccn3)CC2)cc1)c1ccccc1` (configuration not stated), the inhibition is -1.87% (inactive).
To `O=C(NCCC(c1ccccc1)c1ccco1)c1cccs1` (configuration not stated) belongs -4.26% (inactive); to `CC(C)CN1CCN(Cc2ccc3ncccc3c2)CC1CCO` (configuration not stated), 5.67% (inactive).
The same measure for `C=CCc1cccc2cc(C(=O)Nc3ccc(CC(=O)O)cc3)c(=O)oc12`: -4.46% (inactive); for `CC(C)(C)C(=O)Nc1cccc(OC(F)(F)C(F)Cl)c1` (configuration not stated): 3.96% (inactive).
On to `O=C(CCc1ccccc1)Nc1ccccc1C(F)(F)F`, for which the inhibition was -2.28% (inactive).
On to `CCNCCC(CCC(C)C)c1ccc2c(c1)OCO2` (configuration not stated), for which the inhibition was 2.15% (inactive).
The same measure for `CC(C)C(=O)Nc1c(O)c2ccccc2[nH]c1=O`: -3.74% (inactive); for `COc1ccc(O)c(C(=O)/C=C/c2cc3ccccc3o2)c1`: 0.93% (inactive).
Regarding `COc1ccc(C(CC(=O)N2CCOCC2)C(C)C)cc1` (configuration not stated), the inhibition is 4.61% (inactive).
To `Cc1nc(C2CC(=O)OC23CCCCC3)cs1` (configuration not stated) belongs -0.47% (inactive).
Consider `Cc1ccc(CSCC(=O)N2CCCC2)cc1`, for which the inhibition was 0.78% (inactive).
For the compound `CCOc1ncnc2c1[nH]c1ccccc12`, the inhibition is 1.88% (inactive).
Take `CCc1ccc2oc(=O)cc(CN3CCC(C)CC3)c2c1`: the inhibition is -1.47% (inactive).
`O=C(c1ccc(-c2ccccc2)c(F)c1)C1CCCN(C(=O)c2cncs2)C1` (configuration not stated): the inhibition is 3.12% (inactive).
On to `Cc1cccc(Oc2coc3cc(OC(=O)c4cncc(Br)c4)ccc3c2=O)c1`, for which the inhibition was 26.8% (inactive).
To `COC(=O)CN1CC(=O)N(c2ccccc2)C1=S` belongs -0.98% (inactive); to `NS(=O)(=O)c1cc2c(cc1Cl)NC(CSCc1ccccc1)=NS2(=O)=O`, 0.58% (inactive); to `Cn1nc(-c2ccc(Cl)cc2)nc2c(=O)n(C)c(=O)nc1-2`, 90.7% (active).
To `Cc1cccc(OCC(=O)Nc2ccc(C(=O)NCC(C)C)cc2)c1` belongs 0.21% (inactive).
Consider `CC(=O)NC1C(OCCOc2ccc(Cl)cc2Cl)OC(COC(C)=O)C(OC(C)=O)C1OC(C)=O` (configuration not stated), for which the inhibition is 2.94% (inactive).
The same measure for `O=C1OC(c2ccccc2)=C/C1=C/c1cccs1`: -2.45% (inactive); for `O=C(O)CCSCCC(=O)O`: -2.7% (inactive); for `CCOc1ccc(N2C(=O)CNC2=S)cc1`: 0.84% (inactive).
To `Cc1ncc([N+](=O)[O-])n1CCO` belongs -2.21% (inactive).
The same measure for `COc1cc(=O)n(C)c2ccccc12`: 0.98% (inactive); for `O=C1NCC2=C1C(c1ccccc1)Nc1ccccc1N2` (configuration not stated): 58.3% (active); for `C/C=C(/C(=C/C)c1ccc(O)cc1)c1ccc(O)cc1`: 0.21% (inactive).
For `NC(=O)[C@@H]1[C@@H]2C(=O)N(c3ccc(F)cc3)C(=O)[C@@H]2[C@H]2C=Cc3ccccc3N21`, the inhibition was -1.24% (inactive).
To `COc1ccc(C(=O)NC(=O)NC2(C(Cl)(Cl)Cl)OCCO2)cc1` belongs 3.68% (inactive); to `CCOc1cccc(N2C(=O)CC(N(CCc3ccc(OC)c(OC)c3)C(=O)CC)C2=O)c1` (configuration not stated), 4.11% (inactive).
To `CCOC(=O)C(Cc1cc(C(C)=O)ccc1OC(C)C)C(=O)OCC` belongs 2.78% (inactive); to `O=c1oc2c(CN3CCCCC3)c(O)ccc2c2c1CCCCC2`, -1.21% (inactive); to `CS(=O)(=O)c1cccc(C(=O)Oc2ccccc2)c1`, 5.29% (inactive).
The same measure for `Cc1cc(C)c(NC(=O)NC(=O)C(Cl)(Cl)Cl)c(C)c1`: -2.27% (inactive); for `CCOC(=O)C1=C2c3ccc4ccccc4c3CC(C)(C)N2C(=O)C1=O`: 4.17% (inactive).
Consider `CC(=O)OCC1OC(n2ccc(=O)[nH]c2=O)C(O)C1O` (configuration not stated), for which the inhibition was 1.17% (inactive).
Take `CCOC(=O)c1cnc2ccccc2c1NCCO`: the inhibition was 1.39% (inactive).
On to `CC(C)NS(=O)(=O)c1ccc(OCC(=O)Nc2cccc(F)c2)cc1`, for which the inhibition was 2.86% (inactive).
The same measure for `c1ccc(-c2ccccn2)nc1`: 0.78% (inactive).
As for `CC(=O)N1CCN(c2ccc(OC[C@H]3CO[C@](Cn4ccnc4)(c4ccc(Cl)cc4Cl)O3)cc2)CC1`, the inhibition was 6.45% (inactive).
The same measure for `CCOc1ccc2nc(N/C(N)=N/S(C)(=O)=O)nc(C)c2c1`: -1.87% (inactive).
The same measure for `Cc1ccc(S(=O)(=O)NC(C(=O)Oc2ccc3c(C(F)(F)F)cc(=O)oc3c2)c2ccccc2)cc1` (configuration not stated): 6.06% (inactive); for `COc1cccc(OC)c1C(=O)NCCSC1CCCCC1`: -2.94% (inactive); for `CC(=O)c1cc2c(cc1NC(=O)c1ccco1)OCCO2`: -1.18% (inactive).
On to `COc1ccc(-c2[nH]ncc2CN(C)C(C)c2ccon2)c(OC)c1` (configuration not stated), for which the inhibition is 4.74% (inactive).
The same measure for `CC(C)OC(=O)c1ccc(NC(=O)c2cncc(Br)c2)cc1`: 3.13% (inactive); for `Cc1cc(OC(=O)CNC(=O)OC(C)(C)C)c2c(C)cc(=O)oc2c1`: 22.1% (inactive).
To `COc1ccc(NS(=O)(=O)c2ccc(N)cc2)nn1` belongs 0.73% (inactive); to `CCCCNC(=O)NS(=O)(=O)c1ccc(C)cc1`, 5.34% (inactive); to `CC12CCC(C(=O)Nc3ccccc3Br)(C/C1=N\O)C2(C)C` (configuration not stated), 2.8% (inactive).
`CCOC(=O)c1c(C)oc2c1C(=O)c1ccccc1C2=O`: the inhibition was 61.9% (active).
The same measure for `CCN1CCn2c3c(c4cc(Cl)ccc42)CCCC31` (configuration not stated): 0.84% (inactive); for `COc1ccc(N2C(=O)C3C(C2=O)C(C(=O)c2ccccc2)N2CCCC32)cc1` (configuration not stated): 2.54% (inactive); for `Cc1coc2cc3oc(=O)c(CCC(=O)O)c(C)c3cc12`: 1.74% (inactive).
Consider `COC(=O)c1[nH]c2ccc(C)cc2c1NC(=O)CN1CCc2cc(OC)c(OC)cc2C1`, for which the inhibition is 0.78% (inactive).
To `COC1=C(N)C(=O)c2nc(-c3nc(C(=O)O)c(C)c(-c4ccc(OC)c(OC)c4O)c3N)ccc2C1=O` belongs 92.5% (active).
Consider `Cc1ccc(S(=O)(=O)N[C@@H](Cc2ccccc2)C(=O)CCl)cc1`, for which the inhibition is 39.7% (active).
The same measure for `CCn1c(O)c(/C=C2\C=Nc3ccccc32)sc1=O`: 6.23% (inactive).
On to `O=P(c1ccccc1)(c1ccccc1)c1nc(-c2ccc(Cl)cc2)oc1N1CCOCC1`, for which the inhibition was 4.58% (inactive).
As for `Cn1c2c(c(=O)[nH]c1=O)C(c1ccc(O)cc1)C1=C(N2)c2ccccc2C1=O` (configuration not stated), the inhibition is 4.81% (inactive).
To `COc1ccc(-c2nc(C)c(C(C)=O)n2O)cc1OC` belongs 2.19% (inactive); to `C#C[C@]1(O)CC[C@H]2[C@@H]3CCC4=C(CCC(=O)C4)[C@H]3CC[C@@]21C`, 0.19% (inactive).
In the case of `COc1cc(C2Nc3ccccc3NC3=C2C(=O)CC(c2ccc(OC)c(OC)c2)C3)ccc1O` (configuration not stated), the inhibition is -5.4% (inactive).
For `Cc1nc2cc3ccccc3cc2c(=O)[nH]1`, the inhibition was -2.65% (inactive).
The same measure for `C[C@H](NC(=O)Nc1ccccc1F)C(=O)O`: 3.34% (inactive); for `COc1ccc(CNC(=O)c2c(O)c3cccc4c3n(c2=O)CCC4)cc1`: 4.58% (inactive).
In the case of `CCCCC/C=C\C[C@H](O)/C=C/c1cccc(C[C@H](O)CCCCO)n1`, the inhibition was 4.29% (inactive).
Turning to `COC(=O)c1[nH]c2ccc(F)cc2c1NC(=O)C1=COCCO1`, the inhibition was 6.4% (inactive).
The same measure for `Cc1ccc2c(c1)C1OCCC1C1N2C(=O)C2C(C(=O)O)C3C=CC21O3` (configuration not stated): 6.06% (inactive); for `O=C1C2CC=C(Cl)CC2C(=O)N1CCc1c[nH]c2ccccc12` (configuration not stated): -0.53% (inactive).
To `OCC1CCN(Cc2cn(Cc3ccccc3)nc2-c2cc3ccccc3o2)CC1` belongs -3.81% (inactive).
The same measure for `COc1ccc(C2=C(CN(C)C)C(c3ccccc3)c3ccccc3O2)cc1` (configuration not stated): -1.24% (inactive); for `COc1ccc(N2C(=O)[C@@H]3[C@H](C2=O)[C@H]2c4ccccc4C=CN2[C@@H]3C(C)=O)cc1`: 37.2% (active); for `COC(=O)[C@H]1[C@H]2C[C@@H]3c4[nH]c5cc(OC)ccc5c4CCN3C[C@H]2C[C@@H](OC(=O)c2ccc(N)cc2)[C@@H]1OC`: 6.06% (inactive).

What is called inhibition is the change of the read-out against control, counted positive when it falls.

For the origin of these results see PubChem BioAssay AID463073 (The Scripps Research Institute Molecular Screening Center, 2010).
